# Test results: ChEMBL document CHEMBL1145047, “Design, synthesis, and evaluation of substituted phenylpropanoic acid derivatives as human peroxisome proliferator activated receptor activators. Discovery of potent and human peroxisome proliferator activated receptor alpha subtype-selective activators” (J Med Chem, 2003)
# Active and inactive are the calls of the source. The rule behind the calls is not given here.
# Columns and labels:
# [1] = target: T1, Peroxisome proliferator-activated receptor gamma (Homo sapiens) (UniProt P37231); test: In vitro effective concentration for agonist activity on human Peroxisome proliferator activated receptor gamma-Gal4 chimeric receptor in transfected CHO-K1 cells at 10 uM; format: functional, cell-based
# T1 sequence (whole entry): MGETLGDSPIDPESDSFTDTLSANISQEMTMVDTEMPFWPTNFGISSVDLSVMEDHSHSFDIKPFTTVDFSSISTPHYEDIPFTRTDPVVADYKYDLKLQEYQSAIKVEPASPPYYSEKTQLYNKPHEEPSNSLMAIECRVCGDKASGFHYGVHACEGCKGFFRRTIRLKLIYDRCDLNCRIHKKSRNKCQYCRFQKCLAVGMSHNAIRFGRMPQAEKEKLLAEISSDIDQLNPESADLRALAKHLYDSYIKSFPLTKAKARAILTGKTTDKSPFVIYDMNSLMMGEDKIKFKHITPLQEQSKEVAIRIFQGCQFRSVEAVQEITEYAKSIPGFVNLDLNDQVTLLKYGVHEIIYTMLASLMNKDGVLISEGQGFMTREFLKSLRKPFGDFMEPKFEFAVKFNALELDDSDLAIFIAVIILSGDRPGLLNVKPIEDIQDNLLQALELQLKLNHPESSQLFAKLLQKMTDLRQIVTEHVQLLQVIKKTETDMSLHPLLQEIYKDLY
# [2] = target: T2, Peroxisome proliferator-activated receptor delta (Homo sapiens) (UniProt Q03181); test: (§1) Agonist activity on Gal4 chimeric human Peroxisome proliferator activated receptor delta expressed in CHO-K1 cells; format: functional, cell-based
# T2 sequence (whole entry): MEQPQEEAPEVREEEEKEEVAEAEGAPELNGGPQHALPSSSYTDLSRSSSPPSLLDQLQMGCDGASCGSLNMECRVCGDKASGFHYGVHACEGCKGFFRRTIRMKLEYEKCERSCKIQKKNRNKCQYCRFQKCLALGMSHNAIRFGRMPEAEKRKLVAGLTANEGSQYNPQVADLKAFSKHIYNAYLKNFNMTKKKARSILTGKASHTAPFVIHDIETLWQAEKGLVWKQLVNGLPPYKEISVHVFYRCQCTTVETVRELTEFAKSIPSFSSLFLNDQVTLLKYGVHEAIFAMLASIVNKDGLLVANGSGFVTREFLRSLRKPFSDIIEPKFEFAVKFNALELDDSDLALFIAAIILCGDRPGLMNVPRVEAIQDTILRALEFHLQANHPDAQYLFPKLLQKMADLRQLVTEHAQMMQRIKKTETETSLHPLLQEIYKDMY
# In short: (§2)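 GAL4–human PPAR LBD chimera, reporter assay in CHO-K1 cells. Cells seeded at 5 × 10⁴/well in Ham's F12 with 10% FCS for 24 h at 37 °C. Cotransfected for 2 h (lipofectamine) per well with 40 ng GAL4/PPAR LBD, 400 ng pFR-Luc and 5 ng pRL-TK. Compounds applied for 20 h at 37 °C, then luciferase read from cell lysates. EC50 is 50% of maximal reporter activity, from curve fit, n = 3.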
# [3] = target: T3, Peroxisome proliferator-activated receptor alpha (Homo sapiens) (UniProt Q07869); test: Agonist activity on Gal4 chimeric human Peroxisome proliferator activated receptor alpha expressed in CHO-K1 cells; format: functional, cell-based; in short: as §2
# T3 sequence (whole entry): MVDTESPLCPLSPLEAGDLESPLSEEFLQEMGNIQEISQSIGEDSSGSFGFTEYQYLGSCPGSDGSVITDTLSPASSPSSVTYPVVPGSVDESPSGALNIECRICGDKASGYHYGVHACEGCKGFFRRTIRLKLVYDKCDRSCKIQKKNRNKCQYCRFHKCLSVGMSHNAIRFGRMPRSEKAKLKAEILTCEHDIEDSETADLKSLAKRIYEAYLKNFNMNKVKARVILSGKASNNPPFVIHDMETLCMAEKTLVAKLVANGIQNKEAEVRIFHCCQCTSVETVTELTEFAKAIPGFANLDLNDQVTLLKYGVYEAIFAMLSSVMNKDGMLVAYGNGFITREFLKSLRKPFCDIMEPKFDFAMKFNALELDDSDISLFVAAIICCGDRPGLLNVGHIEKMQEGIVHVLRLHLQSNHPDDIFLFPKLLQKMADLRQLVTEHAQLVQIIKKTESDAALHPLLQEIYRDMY
# [4] = target: T4, Peroxisome proliferator-activated receptor gamma (Homo sapiens, UniProt P37231)
# T4 sequence (P37231 whole entry): T1 sequence (whole entry)
# [5] = target: T2, Peroxisome proliferator-activated receptor delta (Homo sapiens); test: In vitro In vitro effective concentration for agonist activity on human Peroxisome proliferator activated receptor delta-GAL4 chimeric receptor in transfected CHO-K1 cells at 10 uM; inactive; format: functional, cell-based
# [6] = target: T5, Peroxisome proliferator-activated receptor delta (Homo sapiens, UniProt Q03181); test: as §1; format: functional, cell-based
# T5 sequence (Q03181 whole entry): T2 sequence (whole entry)
# [7] = target: T6, Peroxisome proliferator-activated receptor alpha (Homo sapiens, UniProt Q07869); format: functional, cell-based
# T6 sequence (Q07869 whole entry): T3 sequence (whole entry)
# Rattus norvegicus [8] = test: In vivo percent reduction on TG of the rat at 30 mg/kg after 5 days; format: functional
# In short: (§3)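 Male Sprague-Dawley rats, 11 weeks old, fed standard chow and water ad libitum. Drug or vehicle suspended in 0.5% w/v arabic gum and given orally once daily at 0.3, 3 or 30 mg/kg; duration is 4 days in the methods and 5 days in the table. Plasma taken in the fed state. TG, FFA and total cholesterol measured enzymatically. HDL obtained by precipitation; LDL+VLDL = total minus HDL cholesterol. Values are mean percent reduction, N = 5 or 6.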
# Rattus norvegicus [9] = test: In vivo percent reduction on FFA of the rat at 30 mg/kg after 5 days; format: functional; in short: as §3
# Rattus norvegicus [10] = test: In vivo percent reduction on LDL+VLDL of the rat at 30 mg/kg after 5 days; format: functional; in short: as §3
# Rattus norvegicus [11] = test: In vivo percent reduction on total cholesterol of the rat at 30 mg/kg after 5 days; format: functional; in short: as §3
# [12] = target: T2, Peroxisome proliferator-activated receptor delta (Homo sapiens); test: In vitro effective concentration for agonist activity on human Peroxisome proliferator activated receptor delta-GAL4 chimeric receptor in transfected CHO-K1 cells; inactive; format: functional, cell-based; in short: as §2
# [13] = target: T2, Peroxisome proliferator-activated receptor delta (Homo sapiens); test: In vitro effective concentration for agonist activity on human Peroxisome proliferator activated receptor delta-GAL4 chimeric receptor in transfected CHO-K1 cells at 10 uM; inactive; format: functional, cell-based
# [14] = target: T2, Peroxisome proliferator-activated receptor delta (Homo sapiens); test: In vitro effective concentration for agonist activity on human Peroxisome proliferator activated receptor delta-GAL4 chimeric receptor in transfected CHO-K1 cells at 10 uM; inactive
Compound,IA [1],IA [2],EC50 [7] [µM],further results
CCC(Cc1ccc(OC)c(CNCc2ccc(C(F)(F)F)cc2)c1)C(=O)O (centres undefined),inactive,–,–,–
CCC(Cc1ccc(OC)c(C(=O)N(C)Cc2ccc(C(F)(F)F)cc2)c1)C(=O)O (centres undefined),inactive,inactive,–,IA [3]: inactive
COc1ccc(CC(OC)C(=O)O)cc1C(=O)NCc1ccc(C(F)(F)F)cc1 (centres undefined),inactive,inactive,–,–
CCC(Cc1ccc(OC)c(C(=O)NCc2ccc(-c3ccccc3)cc2)c1)C(=O)O (centres undefined),–,inactive,–,EC50 [4]: 4 µM
COc1ccc(CCCC(=O)O)cc1C(=O)NCc1ccc(C(F)(F)F)cc1,–,inactive,–,–
COc1ccc(CC(=O)O)cc1C(=O)NCc1ccc(C(F)(F)F)cc1,inactive,–,–,IA [5]: inactive; IA [3]: inactive
CCC(Cc1ccc(OC)c(OCCc2ccc(C(F)(F)F)cc2)c1)C(=O)O (centres undefined),inactive,–,–,–
COc1ccc(CC(C(=O)O)C(C)C)cc1C(=O)NCc1ccc(C(F)(F)F)cc1 (centres undefined),inactive,inactive,–,–
CCC(CC)(Cc1ccc(OC)c(C(=O)NCc2ccc(C(F)(F)F)cc2)c1)C(=O)O,inactive,inactive,–,–
CCC(Cc1ccc(OC)c(C(=O)NCc2ccc(OC(F)(F)F)cc2)c1)C(=O)O (centres undefined),inactive,–,0.043,EC50 [6]: 0.9 µM
CCC(Cc1ccc(OC)c(C(=O)NCc2ccc(OCCc3ccccc3)cc2)c1)C(=O)O (centres undefined),–,inactive,2.7,EC50 [4]: 3 µM
CCC(Cc1ccc(OC)c(C(=O)NCCc2ccc(C(F)(F)F)cc2)c1)C(=O)O (centres undefined),inactive,–,–,–
CC(C)(Oc1ccc(CCNC(=O)c2ccc(Cl)cc2)cc1)C(=O)O [BEZAFIBRATE],–,–,–,Reduction (Rattus norvegicus [8]): 41%; Reduction (Rattus norvegicus [9]): 46%; EC50 [6]: > 143 µM; Reduction (Rattus norvegicus [10]): 22%; Reduction (Rattus norvegicus [11]): 27%
CCC(Cc1ccc(OC)c(C(=O)NCc2ccc(CCc3ccccc3)cc2)c1)C(=O)O (centres undefined),–,inactive,5.6,EC50 [4]: 5.4 µM
CCSC(Cc1ccc(OC)c(C(=O)NCc2ccc(C(F)(F)F)cc2)c1)C(=O)O (centres undefined),–,–,1.6,EC50 [6]: 3 µM; EC50 [4]: 2.8 µM
CCCCC(Cc1ccc(OC)c(C(=O)NCc2ccc(C(F)(F)F)cc2)c1)C(=O)O (centres undefined),–,–,–,IA [12]: inactive
CCC(Cc1ccc(OC)c(C(=O)Nc2ccc(C(F)(F)F)cc2)c1)C(=O)O (centres undefined),inactive,inactive,–,–
CCC(Cc1ccc(OC)c(CC(=O)Nc2ccc(C(F)(F)F)cc2)c1)C(=O)O (centres undefined),inactive,inactive,–,–
COc1ccc(CC(C(=O)O)c2ccccc2)cc1C(=O)NCc1ccc(C(F)(F)F)cc1 (centres undefined),inactive,inactive,–,IA [3]: inactive
COc1ccc(CC(C)(C)C(=O)O)cc1C(=O)NCc1ccc(C(F)(F)F)cc1,inactive,inactive,–,–
COc1ccc(CC(Sc2ccccc2)C(=O)O)cc1C(=O)NCc1ccc(C(F)(F)F)cc1 (centres undefined),inactive,inactive,–,IA [3]: inactive
CCC(Cc1ccc(OC)c(C(=O)NCc2ccccc2)c1)C(=O)O (centres undefined),–,–,2.3,IA [13]: inactive; EC50 [4]: 10 µM

Compound,IA [1],IA [2],EC50 [7] [µM],further results
COc1ccc(CC2SC(=O)NC2=O)cc1C(=O)NCc1ccc(C(F)(F)F)cc1 (centres undefined),–,–,–,IA [14]: inactive
CCC(Cc1ccc(OC)c(C(=O)NCc2cccc(Oc3ccccc3)c2)c1)C(=O)O (centres undefined),–,inactive,0.4,EC50 [4]: 6.2 µM
CCC(Cc1ccc(OC)c(C(=O)NCc2ccc(Cl)cc2)c1)C(=O)O (centres undefined),inactive,–,3,IA [12]: inactive
CCC(Cc1ccc(OC)c(NC(=O)Nc2ccc(C(F)(F)F)cc2)c1)C(=O)O (centres undefined),inactive,inactive,–,IA [3]: inactive
COc1ccc(CC(Oc2ccccc2)C(=O)O)cc1C(=O)NCc1ccc(C(F)(F)F)cc1 (centres undefined),inactive,inactive,–,IA [3]: inactive
COc1ccc(CC(SCc2ccccc2)C(=O)O)cc1C(=O)NCc1ccc(C(F)(F)F)cc1 (centres undefined),inactive,inactive,–,IA [3]: inactive
CCC(Cc1ccc(OC)c(C(=O)CCc2ccc(C(F)(F)F)cc2)c1)C(=O)O (centres undefined),–,–,–,IA [13]: inactive
CCC(Cc1ccc(OC)c(NC(=O)Cc2ccc(C(F)(F)F)cc2)c1)C(=O)O (centres undefined),inactive,inactive,–,–
CCCC(Cc1ccc(OC)c(C(=O)NCc2ccc(C(F)(F)F)cc2)c1)C(=O)O (centres undefined),inactive,–,–,–
CCC(Cc1ccc(OC)c(CCCc2ccc(C(F)(F)F)cc2)c1)C(=O)O (centres undefined),inactive,–,–,–
COc1ccc(CC(C)C(=O)O)cc1C(=O)NCc1ccc(C(F)(F)F)cc1 (centres undefined),inactive,–,–,–
CCC(Cc1ccc(OC)c(C(=O)NCc2ccccc2Oc2ccccc2)c1)C(=O)O (centres undefined),inactive,inactive,–,IA [3]: inactive
CCC(Cc1ccc(OC)c(C(=O)NCc2ccccc2OC)c1)C(=O)O (centres undefined),inactive,inactive,9.4,–
CCC(Cc1ccc(OC)c(C(=O)NCc2cccc(C(F)(F)F)c2)c1)C(=O)O (centres undefined),inactive,–,1.8,IA [13]: inactive
CCC(Cc1ccc(OC)c(C(=O)NCc2cccc(OC)c2)c1)C(=O)O (centres undefined),–,inactive,3.1,–
CCC(Cc1ccc(OC)c(CNC(=O)c2ccc(C(F)(F)F)cc2)c1)C(=O)O (centres undefined),–,–,–,EC50 [4]: > 10 µM
CCC(Cc1ccc(OC)c(C(=O)NCc2ccc(OC)cc2)c1)C(=O)O (centres undefined),inactive,–,1.2,EC50 [6]: 6.6 µM
COc1ccc(C(=O)O)cc1C(=O)NCc1ccc(C(F)(F)F)cc1,inactive,inactive,–,IA [3]: inactive
CCC(Cc1ccc(OC)c(C(=O)NCc2ccc(OCc3ccccc3)cc2)c1)C(=O)O (centres undefined),inactive,inactive,1.5,–
CCC(Cc1ccc(OC)c(C(=O)NCc2ccc(Oc3ccccc3)cc2)c1)C(=O)O (centres undefined),–,–,0.09,EC50 [6]: 3 µM; EC50 [4]: 2.4 µM
COc1ccc(CCC(=O)O)cc1C(=O)NCc1ccc(C(F)(F)F)cc1,inactive,inactive,–,–
